In brackets after ≈: the same amount, converted by molar mass.
Assays:
NCI-H1975 = test: Antiproliferative activity against human NCI-H1975 cells expressing EGFR L858R/T790M double mutant after 72 hrs by MTS assay; assay type: functional, cell-based; conditions: NCI-H1975, 72 h
[1] = Thermodynamic aqueous solubility of the compound in PBS buffer at pH 6.8 after 24 hrs by HPLC analysis; assay type: physicochemical; conditions: for solubility thermodynamic at 24 h: PBS buffer, pH 6.8, read-out: Therm_solubility
Method in brief: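 Compound was shaken in aqueous buffer at pH 6.8 for 24 h at ambient temperature; dissolved concentration was measured by HPLC.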

[2] = molecular target: Epidermal growth factor receptor (Homo sapiens, UniProt P00533, L858R/T790M); test: Inhibition of EGFR L858R/T790M double mutant (unknown origin) after 1.5 hrs by FRET-based Z'-Lyte assay; assay type: protein assay
[3] = Cmax in Sprague-Dawley rat at 25 mg/kg, po by LC/MS analysis; assay type: ADME, organism-based; set-up: dose 25 mg/kg, route oral; conditions: in vivo
Method in brief: (§1)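 Male Sprague-Dawley rats (180−220 g), n = 4 per route, single iv dose 5 mg/kg or oral gavage 25 mg/kg. Vehicle was 2% DMSO, 4% EtOH, 4% castor oil, 90% H2O. Orbital sinus blood was taken from 2 min to 72 h into heparinized tubes. Plasma levels were measured by LC/MS with propranolol internal standard and analysed by pharmacokinetic modelling.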

[4] = Clearance in Sprague-Dawley rat at 25 mg/kg, po by LC/MS analysis; assay type: ADME, organism-based; set-up: dose 25 mg/kg, route oral; conditions: in vivo; method in brief: as §1
[5] = AUC (0 to infinity) in Sprague-Dawley rat at 25 mg/kg, po by LC/MS analysis; assay type: ADME, organism-based; set-up: dose 25 mg/kg, route oral, time infinity; conditions: plasma; method in brief: as §1
[6] = AUC (0 to infinity) in Sprague-Dawley rat at 5 mg/kg, iv by LC/MS analysis; assay type: ADME, organism-based; set-up: time infinity, dose 5 mg/kg, route intravenous; conditions: plasma; method in brief: as §1
[7] = Cmax in Sprague-Dawley rat at 5 mg/kg, iv by LC/MS analysis; assay type: ADME, organism-based; set-up: dose 5 mg/kg, route intravenous; conditions: in vivo; method in brief: as §1
[8] = Clearance in Sprague-Dawley rat at 5 mg/kg, iv by LC/MS analysis; assay type: ADME, organism-based; set-up: dose 5 mg/kg, route intravenous; conditions: in vivo; method in brief: as §1
[9] = Oral bioavailability in Sprague-Dawley rat at 25 mg/kg by LC/MS analysis; assay type: ADME, organism-based; conditions: in vivo; method in brief: as §1

Epidermal growth factor receptor, sequence (P00533 25-1210 T790M/L858R limits assumed): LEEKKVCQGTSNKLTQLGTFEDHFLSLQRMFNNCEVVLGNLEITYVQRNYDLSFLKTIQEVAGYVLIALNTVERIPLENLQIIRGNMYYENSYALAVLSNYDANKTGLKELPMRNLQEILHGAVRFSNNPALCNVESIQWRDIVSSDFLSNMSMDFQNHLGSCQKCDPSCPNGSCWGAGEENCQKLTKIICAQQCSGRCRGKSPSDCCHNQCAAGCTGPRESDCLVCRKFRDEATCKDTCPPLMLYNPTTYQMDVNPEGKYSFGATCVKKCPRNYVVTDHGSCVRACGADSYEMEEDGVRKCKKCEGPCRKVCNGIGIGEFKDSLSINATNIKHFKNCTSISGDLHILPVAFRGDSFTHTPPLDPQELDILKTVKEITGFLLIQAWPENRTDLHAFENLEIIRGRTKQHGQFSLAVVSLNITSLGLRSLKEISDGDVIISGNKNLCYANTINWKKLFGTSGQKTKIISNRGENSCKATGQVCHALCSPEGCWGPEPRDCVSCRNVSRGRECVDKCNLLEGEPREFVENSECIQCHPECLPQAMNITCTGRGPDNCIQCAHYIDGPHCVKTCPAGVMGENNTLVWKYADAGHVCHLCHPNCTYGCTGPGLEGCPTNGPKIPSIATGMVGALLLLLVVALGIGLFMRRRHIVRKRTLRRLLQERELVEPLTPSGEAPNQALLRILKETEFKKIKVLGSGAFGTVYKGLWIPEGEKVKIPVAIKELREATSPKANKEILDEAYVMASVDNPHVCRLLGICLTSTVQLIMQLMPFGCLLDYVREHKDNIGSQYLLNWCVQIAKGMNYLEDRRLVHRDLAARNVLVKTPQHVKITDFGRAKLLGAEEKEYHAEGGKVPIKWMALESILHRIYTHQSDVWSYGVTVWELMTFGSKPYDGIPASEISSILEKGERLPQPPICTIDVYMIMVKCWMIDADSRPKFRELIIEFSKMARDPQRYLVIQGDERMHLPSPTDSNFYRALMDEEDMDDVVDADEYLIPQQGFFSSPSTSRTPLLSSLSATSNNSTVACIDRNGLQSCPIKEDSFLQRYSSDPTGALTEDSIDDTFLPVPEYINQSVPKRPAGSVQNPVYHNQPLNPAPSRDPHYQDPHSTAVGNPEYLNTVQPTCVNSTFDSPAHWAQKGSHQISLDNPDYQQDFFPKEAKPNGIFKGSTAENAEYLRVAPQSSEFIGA

Row | SMILES | IC50 (NCI-H1975) [nM] | solubility thermodynamic at 24 h [1] [µg/mL] | IC50 [2] [nM] | Cmax [3] [ng/mL] | CL/F [4] [mL/min/kg] | AUC(0-inf) [5] [ng·h/mL] | AUC(0-inf) [6] [ng·h/mL] | Therm solubility ([1]; buffer, pH 6.8, 24 h) [µg/mL] | Cmax [7] [ng/mL] | clearance [8] [mL/min/kg] | bioavailability [9] [%]
1 | C=CC(=O)N1CC[C@H](N2C(=O)N(C(C)C)Cc3cnc(Nc4ccc(N5CCN(C)CC5)cc4OC)nc32)C1 | 3060 | 2490 (≈ 4660 µM) | 864 | – | – | – | – | – | – | – | –
2 | C=CC(=O)N1CC[C@H](N2C(=O)N(C)Cc3cnc(Nc4ccc(N5CCN(C)CC5)cc4OC)nc32)C1 | 1480 | 1250 (≈ 2470 µM) | 525 | – | – | – | – | – | – | – | –
3 | C=CC(=O)N1CC[C@H](N2C(=O)N(c3ccccc3)Cc3cnc(Nc4ccc(C5CCN(C)CC5)cc4)nc32)C1 | 311 | 310 (≈ 577 µM) | 16.2 | 359 | 335 | 1300 | – | – | – | – | –
4 | C=CC(=O)N1CC[C@H](N2C(=O)N(c3ccccc3)Cc3cnc(Nc4ccc(N5CCN(C)CC5)c(Cl)c4)nc32)C1 | 89 | 214 (≈ 374 µM) | 35.6 | – | – | – | – | – | – | – | –
5 | C=CC(=O)N1CCC(N2C(=O)N(Cc3ccccc3)Cc3cnc(Nc4ccc(N5CCN(C)CC5)cc4OC)nc32)CC1 | 546 | 9.3 (≈ 15.6 µM) | 144 | – | – | – | – | – | – | – | –
6 | C=CC(=O)NCCN1C(=O)N(Cc2ccccc2)Cc2cnc(Nc3ccc(N4CCN(C)CC4)cc3OC)nc21 | > 10000 | 96.7 (≈ 174 µM) | > 1000 | – | – | – | – | – | – | – | –
7 | C=CC(=O)Nc1cccc(N2C(=O)N(Cc3ccccc3)Cc3cnc(Nc4ccc(N5CCN(C)CC5)cc4OC)nc32)c1.CS(=O)(=O)O | – | – | – | – | – | – | 1570 | 4 | 4370 | 53.3 | –
8 | C=CC(=O)N1CC[C@H](N2C(=O)N(Cc3ccccc3)Cc3cnc(Nc4ccc(N5CCN(C)CC5)cc4OC)nc32)C1 | 279 | 107 (≈ 184 µM) | 8.8 | 102 | 1040 | 418 | 359 | – | 784 | 240 | 24
9 | C=CC(=O)N1CC[C@H](N2C(=O)N(c3ccccc3)Cc3cnc(Nc4ccc(N5CCN(C)CC5)c(C(F)(F)F)c4)nc32)C1 | 196 | 60.9 (≈ 100 µM) | 55.5 | – | – | – | – | – | – | – | –
10 | C=CC(=O)NC1CCC(N2C(=O)N(Cc3ccccc3)Cc3cnc(Nc4ccc(N5CCN(C)CC5)cc4OC)nc32)CC1 (centres undefined) | 2680 | 18.8 (≈ 30.8 µM) | 708 | – | – | – | – | – | – | – | –
11 | C=CC(=O)N1CC[C@@H](N2C(=O)N(Cc3ccccc3)Cc3cnc(Nc4ccc(N5CCN(C)CC5)cc4OC)nc32)C1 | 1550 | 199 (≈ 341 µM) | 107 | – | – | – | – | – | – | – | –
12 | C=CC(=O)N1CC[C@H](N2C(=O)N(c3ccccc3)Cc3cnc(Nc4ccc(CCN5CCN(C)CC5)cc4)nc32)C1 | 448 | 4350 (≈ 7680 µM) | 41.3 | 232 | 382 | 1130 | 561 | – | 1410 | 153 | 40
13 | C=CC(=O)N1CCC[C@@H](N2C(=O)N(Cc3ccccc3)Cc3cnc(Nc4ccc(N5CCN(C)CC5)cc4OC)nc32)C1 | 437 | 142 (≈ 237 µM) | 40.3 | – | – | – | – | – | – | – | –
14 | C=CC(=O)N1CC[C@H](N2C(=O)N(c3ccccc3)Cc3cnc(Nc4ccc(N5CCN(C)CC5)c(OC)c4)nc32)C1 | 65 | 256 (≈ 450 µM) | 7.2 | 420 | 467 | 948 | 949 | – | 3410 | 91.7 | 20
15 | C=CC(=O)N1CC[C@H](N2C(=O)N(c3ccccc3)Cc3cnc(Nc4cccc(N5CCN(C)CC5)c4)nc32)C1 | 523 | 714 (≈ 1330 µM) | 97.9 | 291 | 565 | 760 | 746 | – | 1820 | 113 | 20
16 | C=CC(=O)N1CC[C@H](N2C(=O)N(c3ccccc3)Cc3cnc(Nc4ccc(N5CCN(C)CC5)c(F)c4)nc32)C1 | – | 691 (≈ 1240 µM) | – | 964 | 122 | 3480 | 2120 | – | 3260 | 40 | 33
17 | C=CC(=O)N1CC[C@H](N2C(=O)N(c3ccccc3)Cc3cnc(Nc4ccc(N5CCN(C)CC5)cc4)nc32)C1 | 249 | 976 (≈ 1810 µM) | 29.1 | 783 | 203 | 2310 | 857 | – | 1520 | 96.7 | 54
18 | C=CC(=O)N1CC[C@H](N2C(=O)N(C3CCCC3)Cc3cnc(Nc4ccc(N5CCN(C)CC5)cc4OC)nc32)C1 | 679 | 250 (≈ 446 µM) | 58.7 | – | – | – | – | – | – | – | –
19 | C=CC(=O)N1CC[C@H](N2C(=O)N(C3CCCCC3)Cc3cnc(Nc4ccc(N5CCN(C)CC5)cc4OC)nc32)C1 | 654 | 763 (≈ 1330 µM) | 42.9 | – | – | – | – | – | – | – | –
20 | C=CC(=O)N1CC[C@H](N2C(=O)N(c3ccccc3)Cc3cnc(Nc4ccc(N5CCN(C)CC5)cc4OC)nc32)C1 | 111 | 1540 (≈ 2700 µM) | 15.2 | 613 | 200 | 2120 | 962 | – | 1790 | 86.7 | 44
21 | C=CC(=O)N1CCC[C@H](N2C(=O)N(Cc3ccccc3)Cc3cnc(Nc4ccc(N5CCN(C)CC5)cc4OC)nc32)C1 | 1560 | 129 (≈ 216 µM) | 204 | – | – | – | – | – | – | – | –
22 | C=CC(=O)N1CC[C@H](N2C(=O)N(c3ccccc3)Cc3cnc(Nc4ccccc4)nc32)C1 | 1680 | 3.5 (≈ 7.95 µM) | 235 | 1670 | 95 | 4520 | 2030 | – | 6540 | 41.7 | 44

Source: ChEMBL document CHEMBL3085739, “Design, synthesis, and biological evaluation of 2-oxo-3,4-dihydropyrimido[4,5-d]pyrimidinyl derivatives as new irreversible epidermal growth factor receptor inhibitors with improved pharmacokinetic properties” (J Med Chem, 2013)
